Screening results as filed in PubChem BioAssay.
KCNQ1 inh: human KCNQ1 channel inhibition; B-score at 10 µM; P51787; actives 1.3% (n = 310,000); CHO-K1 KCNQ1, FluxOR thallium flux fluorescence; active compounds read high;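 active means compounds whose thallium flux B-score, printed positive for inhibition, exceeds three library SD while starting fluorescence stays within three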;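 further: channel opened by potassium depolarization with thallium stimulus after 20 min compound exposure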
KCNQ1 act: potentiators or activators of human KCNQ1 potassium channel; B-score at 10 µM; AID 2648; CHO-K1 KCNQ1, thallium flux FluxOR fluorescence; active compounds read high; actives 0.35% (n = 310,000);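 active means fluorescence ratio B-score, a plate-corrected score, at least three library SD, with initial intensity B-score within 5 SD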
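System: CHO-K1 cells stably expressing KCNQ1 / Medium: assay buffer for compound exposure, DMSO matched across wells / Reagent: thallium- and potassium-containing depolarizing buffer / Compound: one concentration, matched DMSO / Incubation: 20 min compound pretreatment at room temperature / Measured by: kinetic FluxOR fluorescence, 10 s baseline plus 110 s post-stimulus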
KCNK3 block: human KCNK3 channel inhibition, primary screen. O14649. CHO-KCNK3 thallium flux, FluxOR fluorescence; active compounds read low. B-score at 10 µM. actives 0.84% (n = 340,000). AID 602410;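 active means B-score under library mean minus 4 SD, starting fluorescence ratio at most library mean plus 5 SD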;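 further: more negative B-score means stronger inhibition of thallium flux through KCNK3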
Target sequence (O14649 whole entry, looked up): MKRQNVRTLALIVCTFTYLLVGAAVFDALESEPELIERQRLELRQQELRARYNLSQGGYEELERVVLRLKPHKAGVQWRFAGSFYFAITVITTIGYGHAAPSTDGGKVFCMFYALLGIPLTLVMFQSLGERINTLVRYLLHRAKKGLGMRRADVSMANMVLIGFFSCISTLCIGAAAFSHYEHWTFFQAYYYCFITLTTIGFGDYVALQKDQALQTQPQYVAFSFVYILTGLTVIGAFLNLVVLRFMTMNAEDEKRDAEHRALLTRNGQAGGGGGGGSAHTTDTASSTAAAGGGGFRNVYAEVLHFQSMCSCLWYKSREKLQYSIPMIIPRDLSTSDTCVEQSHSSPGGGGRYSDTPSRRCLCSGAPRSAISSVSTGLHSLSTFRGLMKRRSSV
KCNK9 inh: blocks the human KCNK9 two-pore domain potassium channel; Q9NPC2; HEK293 KCNK9, FluxOR thallium flux fluorescence; active compounds read low; B-score at 10 µM; actives 1.2% (n = 310,000); AID 488922;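 active means ratio B-score over 3 SD below the library mean, with starting fluorescence within 5 SD of its mean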;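 further: negative B-score means less thallium flux so channel inhibition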
hERG rescue: shields human hERG channel from block by proarrhythmic agents; CHO-hERG, FluxOR thallium flux, dofetilide IC70 present; activation (rescue from dofetilide block), less the hit threshold, % at 10 µM; actives 0.51% (n = 310,000); AID 1511;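 active means activation above the mean of controls blocked by dofetilide plus 5 SD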;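 further: thallium influx through hERG after potassium depolarization seen as dye fluorescence rise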
KCNQ1 block val: reconfirmed blocker of the human KCNQ1 potassium channel; shares compounds with KCNQ1 inh; KCNQ1 cell line, FluxOR thallium flux fluorescence; inhibition, % at 10 µM; actives 93% (n = 1,600); AID 588353;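 active means primary screen active, with duplicate mean exceeding buffer control mean plus 3 SD of buffer wells, cut at about 28% in these data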;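 further: 0% = buffer control ratio and 100% = XE991 inhibitor control ratio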
CHO KCNQ1 ctr: KCNQ1 inhibitor counter-screen hit in parental CHO cells; shares compounds with KCNQ1 inh; parental CHO-K1, FluxOR thallium flux fluorescence ratio; active compounds read low; zero means no signal rise above baseline; fluorescence ratio (Tl flux) at 10 µM; actives 21% (n = 1,600);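 active means mean of duplicate thallium-flux fluorescence ratios in parental host cells more than 5 SD below the buffer control mean, cut at about 0.38 in these data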;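 further: ratio is peak minus minimum fluorescence divided by baseline fluorescence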
KCNQ1 APC inh: blocks human KCNQ1 current in automated patch clamp. actives 20% (n = 490). KCNQ1-CHO cells. AID 624120. calls only at 10 µM. shares compounds with KCNQ1 inh;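 active means KCNQ1 current drop exceeding 3 SD of negative control wells, seen in both duplicate runs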;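 further: steady state current during a 2 s step from -80 to +40 mV; negative values mean current inhibition and positive values mean potentiation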
KCNQ2 spec: KCNQ1 inhibitor that also blocks rat KCNQ2 channel | shares compounds with KCNQ1 inh | KCNQ2 cells, FluxOR thallium flux fluorescence | inhibition, % at 10 µM | actives 71% (n = 1,600) | AID 651746;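 active means mean percent inhibition of the KCNQ2 thallium signal more than 5 SD above the buffer-only control wells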;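 further: KCNQ2 expressed in CHO cells; 0% = buffer control wells and 100% = XE-991 inhibitor control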
KCNQ1-KCNE1 inh: human KCNQ1/KCNE1 inhibition in KCNQ1 specificity screen | actives 77% (n = 1,600) | shares compounds with KCNQ1 inh | KCNQ1/KCNE1 cells, FluxOR thallium flux fluorescence | inhibition, % at 10 µM;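 active means mean percent inhibition of duplicate wells above the buffer-only control mean plus 3 SD of those controls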;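 further: 0% = buffer only wells and 100% = XE-991 inhibitor control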
KCNK9 block conf: human KCNK9 inhibitor confirmation; shares compounds with KCNK9 inh; HEK293 KCNK9 cells, FluxOR thallium flux fluorescence; inhibition, % at 10 µM; actives 43% (n = 4,900);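 active means thallium signal inhibited by more than 5 SD of the compound-free buffer control wells, on both duplicate plates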;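 further: 0% = assay buffer control wells without compound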
Kir2-1 spec: mouse Kir2.1 off-target activity of KCNK9 modulators; shares compounds with KCNK9 inh; Kir2.1 cells, FluxOR thallium flux fluorescence; inhibition, % at 10 µM; actives 4% (n = 4,900);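 active means thallium signal drop more than 5 SD beyond the mean of the no-compound control wells, seen in both duplicate plates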;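 further: signal is fluorescence rise after thallium addition divided by baseline fluorescence; plate controls were assay buffer only for no effect and full block by chlorpromazine control for full effect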
HEK293 Tl ctr: second counter-screen for KCNK9 modulators: effect in non-induced cells | shares compounds with KCNK9 inh | non-induced KCNK9-HEK293, FluxOR thallium flux | inhibition, % at 10 µM | actives 40% (n = 4,900);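 active means thallium signal drop beyond 5 SD of the untreated control mean, on both duplicate plates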;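 further: plate controls were buffer only IC0 wells for no effect and SID17386958 at its maximal inhibitory level for full effect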
KCNK3 confirm: human KCNK3 channel inhibition, confirmation assay | shares compounds with KCNK3 block | CHO-KCNK3 thallium flux, FluxOR fluorescence; 0% buffer, 100% carvedilol maximal block | ratio percent of control, % at 10 µM | actives 99% (n = 2,400);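 active means ratio percent of control, averaged over triplicates, above buffer control mean plus 5 SD, cut at about 64% in these data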;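 further: ratio is the fluorescence rise from min to max over baseline after thallium stimulus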
KCNK3 noninduced: counter-screen for KCNK3 inhibitors: effect in non-induced cells | actives 40% (n = 2,400) | shares compounds with KCNK3 block | non-induced KCNK3 parental cells, FluxOR thallium flux; active compounds read low | thallium flux ratio (lower = more inhibition) at 10 µM;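 active means thallium flux ratio, averaged over three wells, more than 5 SD below the buffer control mean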;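 further: host cells are CHO cells without KCNK3 induction; ratio is peak minus trough fluorescence over baseline then normalized to buffer controls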
* = called active by the depositor; i = inactive; · = no result given; + = active, no number. Rows were chosen to be rich in hits. Some 3.1% of all compounds tested hit in one or more screens of this group.

SMILES	KCNQ1 inh	KCNQ1 act	KCNK3 block	KCNK9 inh	hERG rescue	KCNQ1 block val	CHO KCNQ1 ctr	KCNQ2 spec	KCNQ1-KCNE1 inh	KCNK3 confirm	KCNK3 noninduced	others
O=C(O)C1OC1(c1ccccc1Cl)c1ccccc1Cl (stereo unspecified)	·	·	i	·	·	·	·	·	·	·	·
CCOC(=O)c1c(NC(=O)CSc2nnc(-c3ccc(Cl)cc3)o2)sc2c1CCC2	i	i	i	i	-11	·	·	·	·	·	·	KCNK9 block conf=i;Kir2-1 spec=i;HEK293 Tl ctr=i
CC(C)(C)c1ccc(OCC(=O)Nc2ccncc2)c(Br)c1	19*	i	-8.8*	i	-18	142*	0.42	i	74%*	138*	0.12*	KCNQ1 APC inh=i
CC(=O)n1c2c(c3ccccc31)OC(N)=C(C#N)C2c1ccc(C(C)C)cc1 (stereo unspecified)	8*	i	i	-9.2*	-9	114*	0.38	101%*	154%*	·	·	KCNQ1 APC inh=i;KCNK9 block conf=33%*;Kir2-1 spec=i;HEK293 Tl ctr=38%*
CC(C)OC(=O)C(C#N)c1nc2ccccc2nc1N1CCCC1 (stereo unspecified)	i	i	i	i	-5	·	·	·	·	·	·
COc1ccc2[nH]c3c(N4CCc5ccccc5C4)ncnc3c2c1	11*	i	-8.7*	i	-22	143*	0.25*	115%*	+	130*	0.12*
c1ccc(N2N=C(c3cccs3)CC2c2ccco2)cc1 (stereo unspecified)	·	·	i	·	·	·	·	·	·	·	·
COc1cccc(-c2cc(C(=O)Nc3ccccc3)c3ccccc3n2)c1	i	i	i	i	-10	·	·	·	·	·	·
Cc1ccc(OC(=O)c2ccc(S(=O)(=O)N(C)C)cc2)c(-n2nc3ccccc3n2)c1	i	i	i	i	-16	·	·	·	·	·	·
Cc1cc(OCC(=O)Nc2ccncc2)c(C)cc1Br	8*	i	-9.2*	i	-16	132*	0.49	108%*	44%*	122*	i	KCNQ1 APC inh=i
CN1C[C@@H]2C(c3ccc(Cl)nc3)C3(c4ccccc4)CC2(C3)[C@H]1c1ccccc1 (stereo partly specified)	i	i	i	i	-9	·	·	·	·	·	·
COc1ccc(Nc2nc(-c3cccc(OC)c3O)nc3ccccc23)cc1	7*	i	-9.9*	i	-4	168*	0.3*	116%*	+	133*	0.15*
